According to ChEMBL document CHEMBL1136463, “The relationship between physicochemical properties, in vitro activity and pharmacokinetic profiles of analogues of diamine-containing efflux pump inhibitors” (Bioorg Med Chem Lett, 2003):

Columns and labels:
Pseudomonas aeruginosa = test: Minimum potentiation concentration required to reduce (potentiate) the activity of antibacterial drug-levofloxacin for Pseudomonas aeruginosa by n-fold in the absence of horse serum; assay type: functional
[1] = Partition coefficient (logD); assay type: physicochemical; details: octanol/water
[2] = Ionization constant (pKa2) of compound was determined; assay type: physicochemical; details: read-out: pKa2
Rattus norvegicus [3] = test: Area under curve (AUC) at a dose 1 mg/kg was determined in rat kidney; assay type: ADME, organism-based; design: dose 1 mg/kg; details: in vivo
In short: (§1)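 Male Sprague–Dawley rats with femoral and jugular venous catheters (5 rats), dosed alone or in cassettes of up to five compounds by 2 h constant-rate femoral vein infusion at 1 to 10 mg/kg. One rat killed at 0.25, 2, 8, 16 and 24 h after infusion start. Liver, kidney and lung homogenates assayed by HPLC/MS/MS. Tissue AUC0–24 h normalized to 1 mg/kg.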

[4] = Partition coefficient (logP); assay type: physicochemical; details: octanol/water
Rattus norvegicus [5] = test: Area under curve (AUC) at a dose 1 mg/kg was determined in rat lung; assay type: ADME, organism-based; design: dose 1 mg/kg; details: in vivo; in short: as §1
[6] = Ionization constant (pKa1) of compound was determined; assay type: physicochemical; details: read-out: pKa1
Rattus norvegicus [7] = test: Area under curve (AUC) at a dose 1 mg/kg was determined in rat liver; assay type: ADME, organism-based; design: dose 1 mg/kg; details: in vivo; in short: as §1
[8] = Clearance (Cl) of compound after 2 h iv infusion of 8.4 mg/kg in three rat; assay type: ADME, organism-based; design: dose 8.4 mg/kg, route intravenous; details: in vivo
[9] = Steady state volume distribution (Vss) of compound after 2 hr iv infusion of 8.4 mg/kg in three rat; assay type: ADME, organism-based; design: dose 8.4 mg/kg, route intravenous; details: in vivo, read-out: Vss
[10] = T1/2 (half life) of compound after 2 hr iv infusion of 8.4 mg/kg in three rat; assay type: ADME, organism-based; design: dose 8.4 mg/kg, route intravenous; details: in vivo

NCC(=O)N1C[C@@H](N)C[C@@H]1C(=O)N[C@H](CCc1ccccc1)C(=O)Nc1ccc2ncccc2c1
MPC (Pseudomonas aeruginosa): 20 µg/mL | logD [1]: 0.5 | pKa [2]: 7.2 | AUC (Rattus norvegicus [3]): 96 mg·h/kg | logP [4]: 1.4 | AUC (Rattus norvegicus [5]): 4 mg·h/kg | pKa [6]: 8.2 | AUC (Rattus norvegicus [7]): 12 mg·h/kg

Cc1cc2nc([C@@H](CCc3ccccc3)NC(=O)[C@H]3C[C@H](N)CN3C(=O)CN)[nH]c2cc1C
MPC (Pseudomonas aeruginosa): 5 µg/mL | logD [1]: 1.9 | AUC (Rattus norvegicus [3]): 133 mg·h/kg | logP [4]: 2.8 | AUC (Rattus norvegicus [5]): 5 mg·h/kg | AUC (Rattus norvegicus [7]): 176 mg·h/kg

NCC(=O)N1CCNCC1C(=O)N[C@H](CCc1ccccc1)C(=O)Nc1cnc2ccccc2c1 (stereo partly drawn)
MPC (Pseudomonas aeruginosa): 20 µg/mL | pKa [2]: 6.3 | pKa [6]: 8.2

N[C@@H]1CN[C@@H](C(=O)N[C@H](CCc2ccccc2)C(=O)Nc2cnc3ccccc3c2)C1
MPC (Pseudomonas aeruginosa): >40 µg/mL | logD [1]: 1.1 | pKa [2]: 5.2 | AUC (Rattus norvegicus [3]): 25 mg·h/kg | logP [4]: 2.3 | AUC (Rattus norvegicus [5]): 14 mg·h/kg | pKa [6]: 8.8 | AUC (Rattus norvegicus [7]): 13 mg·h/kg

NCC(=O)N1C[C@@H](N)C[C@@H]1C(=O)N[C@H](CCc1ccccc1)C(=O)Nc1cnc2ccccc2c1
MPC (Pseudomonas aeruginosa): 10 µg/mL | logD [1]: 0.9 | pKa [2]: 7.1 | AUC (Rattus norvegicus [3]): 79 mg·h/kg | logP [4]: 1.8 | AUC (Rattus norvegicus [5]): 3 mg·h/kg | pKa [6]: 8.1 | AUC (Rattus norvegicus [7]): 20 mg·h/kg

N[C@@H]1CN[C@@H](CC(=O)N[C@H](CCc2ccccc2)C(=O)Nc2cnc3ccccc3c2)C1
MPC (Pseudomonas aeruginosa): 5 µg/mL | pKa [2]: 6.3 | pKa [6]: 9.3

NCC(=O)N1CCNC(C(=O)N[C@H](CCc2ccccc2)C(=O)Nc2cnc3ccccc3c2)C1 (stereo partly drawn)
MPC (Pseudomonas aeruginosa): >40 µg/mL | pKa [2]: 5.4 | pKa [6]: 8.5

NCC(=O)N1C[C@@H](CN)C[C@@H]1C(=O)N[C@H](CCc1ccccc1)C(=O)Nc1ccc2ncccc2c1
MPC (Pseudomonas aeruginosa): 10 µg/mL | logD [1]: -0.5 | pKa [2]: 7.7 | AUC (Rattus norvegicus [3]): 100 mg·h/kg | logP [4]: 1.2 | AUC (Rattus norvegicus [5]): 4 mg·h/kg | pKa [6]: 9 | AUC (Rattus norvegicus [7]): 26 mg·h/kg

NC[C@@H]1CN[C@@H](C(=O)N[C@H](CCc2ccccc2)C(=O)Nc2cnc3ccccc3c2)C1
MPC (Pseudomonas aeruginosa): 5 µg/mL | pKa [2]: 6.8 | pKa [6]: 9.6

C[C@@H](N)C(=O)N[C@H](CCc1ccccc1)C(=O)Nc1cnc2ccccc2c1
AUC (Rattus norvegicus [3]): 8.5 mg·h/kg | AUC (Rattus norvegicus [7]): 5.5 mg·h/kg

NC[C@@H]1CN[C@@H](C(=O)N[C@H](CCc2ccccc2)C(=O)Nc2ccc3ncccc3c2)C1
MPC (Pseudomonas aeruginosa): 10 µg/mL | logD [1]: 0.5 | clearance [8]: 26.7 mL/min/kg | Vd [9]: 0.5 L/kg | pKa [2]: 6.9 | AUC (Rattus norvegicus [3]): 56 mg·h/kg | logP [4]: 2.3 | AUC (Rattus norvegicus [5]): 15 mg·h/kg | pKa [6]: 9.6 | AUC (Rattus norvegicus [7]): 22 mg·h/kg | half-life [10]: 43.8 min
